Test [1] deals with Primary cortical neuron. Kind of test: Induction of microtubule stabilization in mouse Primary cortical neuron cells assessed as prevention of okadaic acid induced microtubule collapse by measuring cellular acetylated alpha-tubulin level at 10 uM incubated for 8 hrs by ELISA. The format is cell-based. Put shortly:
(§1)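 Embryonic dissociated cortical neurons (mouse or rat) plated 3 × 10^5/well on poly-D-lysine, grown 10 days, then treated 8 h with 15 nM okadaic acid plus compound or vehicle (0.25% DMSO). Homogenate AcTub measured by ELISA; one-way ANOVA versus vehicle without okadaic acid.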

For test [2], the system named is Primary cortical neuron. Kind of test: Induction of microtubule stabilization in rat Primary cortical neuron cells assessed as prevention of okadaic acid induced microtubule collapse by measuring cellular acetylated alpha-tubulin level at 1 uM incubated for 8 hrs by ELISA. The format is cell-based. Put shortly: as §1
Background: ELISA stands for enzyme-linked immunosorbent assay.

For test [3], the target named is T1, Tubulin (Homo sapiens) (UniProt P68371+Q9H4B7+P0DPH7+P68366+Q13509+Q71U36+P04350+Q3ZCM7+P07437+P68363+Q9BQE3+Q6PEY2+Q13885+Q9BVA1+Q9BUF5). Kind of test: Induction of microtubule stabilization in human HEK293-A cells assessed as fold change in cellular acetylated alpha-tubulin level at 10 uM incubated for 4 hrs by ELISA relative to cevipabulin. The format is cell-based. Put shortly: (§2)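 QBI293 cells (2 × 10^5/well) treated 4 h with compound or DMSO vehicle; AcTub in whole-cell extracts measured by ELISA with BCA protein normalization. Fold-change in AcTub relative to DMSO then expressed against change produced by positive-control reference compound at 100 nM run alongside, to correct day-to-day responsiveness.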

Another test has as its system Mus musculus. The experiment in a line: Binding affinity to microtubule in CD-1 mouse brain assessed as increase in de-tyrosinated alpha-tubulin level at 1 mg/kg, ip qd for 2 days […]. To be noted: time 2.0 day. Format: organism-based. Put shortly:
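CD-1 mice (n = 4 per group) got two i.p. doses 1 mg/kg, about 24 h apart, from DMSO stock diluted into 30% Kolliphor EL in PBS pH 7.4; vehicle controls. Cortex and hippocampus taken 4 h after second dose, homogenized in RIPA with protease inhibitors, PMSF, 3 μM trichostatin A; equal protein western blot for Glu-tubulin, α-tubulin, GAPDH; infrared imaging; GluTub/α-Tub ratio versus vehicle.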

Test [4] concerns the target T1, Tubulin (Homo sapiens). Kind of test: Induction of microtubule stabilization in human HEK293-A cells assessed as fold change as increase in cellular acetylated alpha-tubulin level at 10 uM incubated for 4 hrs by ELISA relative to control. The format is cell-based. Put shortly: (§3)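 QBI293 cells (2 × 10^5/well) plated overnight, then fresh medium with compound (from 4–20 mM DMSO stocks) or vehicle (0.25–0.3% DMSO) for 4 h. Whole-cell extracts normalized by BCA protein; AcTub and total α-tubulin quantified by ELISA, as fold-change versus DMSO cells; one-way ANOVA.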

Test [5] deals with T1, Tubulin (Homo sapiens). The experiment in a line: Induction of microtubule stabilization in human HEK293-A cells assessed as fold change as increase in cellular acetylated alpha-tubulin level at 1 uM incubated for 4 hrs by ELISA relative to control. The format is cell-based. Put shortly:
as §3

The target of test [6] is T1, Tubulin (Homo sapiens). The experiment in a line: Induction of microtubule stabilization in human HEK293-A cells assessed as fold change in total alpha-tubulin level reduction at 10 uM incubated for 4 hrs by ELISA relative to control. The format is cell-based. Put shortly:
as §3

Test [7] concerns the target T1, Tubulin (Homo sapiens). The experiment in a line: Induction of microtubule stabilization in human HEK293-A cells assessed as fold change in cellular acetylated alpha-tubulin level at 1 uM incubated for 4 hrs by ELISA relative to cevipabulin. The format is cell-based. Put shortly: as §2
The target in test [8] is T1, Tubulin (Homo sapiens). Kind of test: Induction of microtubule stabilization in human HEK293-A cells assessed as fold change in total alpha-tubulin level reduction at 1 uM incubated for 4 hrs by ELISA relative to control. The format is cell-based. Put shortly:
as §3

Activity calls are given as the source filed them. No cut-off for these calls is given here.

Consider `C[C@@H](Nc1c(-c2c(F)cc(OCCCN(C)C)cc2F)c(Cl)nc2ncnn12)C(C)(C)C`, for which, in the test with Primary cortical neuron [1], the result was Active.
With `CC(C)[C@@H](Nc1c(-c2c(F)cc(F)cc2F)c(Cl)nc2ncnn12)C(F)(F)F`, the result in the test on Primary cortical neuron [2] was inactive.
As for `C[C@@H](Nc1c(-c2c(F)cc(F)cc2F)c(Cl)nc2ncnn12)C1(C)N=N1`, the fold change (FC) on Tubulin (Homo sapiens) [3] amounted to 0.33.
Turning to `C[C@@H](Nc1c(-c2c(F)cc(C#CCCN(C)C)cc2F)c(Cl)nc2ncnn12)C(C)(C)C`, the result in the test with Mus musculus and in the test on Primary cortical neuron [1] was Active.
Regarding `C[C@@H](Nc1c(-c2c(F)cc(C#N)cc2F)c(Cl)nc2ncnn12)C(C)(C)C`, the result in the test with Mus musculus was Active.
As to `CO[C@H]1C[C@H]2CC[C@@H](C1)N2c1c(-c2ccc(F)cc2F)c(Cl)nc2ncnn12`, the fold change (FC) at Tubulin (Homo sapiens) [4] came to 7.43; on Tubulin (Homo sapiens) [5], 3.65; on Tubulin (Homo sapiens) [6], 1.38; on Tubulin (Homo sapiens) [7], 0.54; on Tubulin (Homo sapiens) [8], 1.12; at Tubulin (Homo sapiens) [3], 1.11.
Consider `C[C@@H](Nc1c(-c2c(F)cc(C#CCCCO)cc2F)c(Cl)nc2ncnn12)C(C)(C)C`, for which the outcome in the test on Primary cortical neuron [1] was Active.
In the case of `CC(C)[C@H](Nc1c(-c2c(F)cc(F)cc2F)c(Cl)nc2ncnn12)C(F)(F)F`, the outcome in the test on Primary cortical neuron [2] was inactive.
Regarding `CC(C)[C@@H](C)Nc1c(-c2c(F)cc(C#CCCCO)cc2F)c(Cl)nc2ncnn12`, the outcome in the test on Primary cortical neuron [1] was Active.
Take `C[C@@H](Nc1c(-c2c(F)cc(OCCCO)cc2F)c(Cl)nc2ncnn12)C(C)(C)C`: in the test with Primary cortical neuron [1], the outcome was inactive.
Regarding `CC(C)[C@@H](C)Nc1c(-c2c(F)cc(F)cc2F)c(Cl)nc2ncnn12`, the result with Primary cortical neuron [2] and with Primary cortical neuron [1] was Active.
`CC(C)[C@@H](C)Nc1c(-c2c(F)cc(C#CCCO)cc2F)c(Cl)nc2ncnn12`: the result in the test with Primary cortical neuron [1] was Active.
For the compound `C[C@@H](Nc1c(-c2c(F)cc(C#CCCO)cc2F)c(Cl)nc2ncnn12)C(C)(C)C`, the result in the test with Mus musculus and in the test with Primary cortical neuron [1] was Active.
`C[C@@H](Nc1c(-c2c(F)cc(F)cc2F)c(Cl)nc2ncnn12)C1CC1`: the fold change (FC) on Tubulin (Homo sapiens) [8] is 1.11.
